# Data from ChEMBL document CHEMBL1124901 (J Med Chem, 1990).
# What was measured:
# [1] = Partition coefficient (logP); type: physicochemical; conditions: octanol/water
# Dopamine receptor = test: In vitro inhibition of [3H]spiperone binding to Dopamine receptor D2 in Macaca nemestrina striatal membranes; set-up: species or system Striatum, Membrane
# How it was run: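 Caudate tissue from adult Macaca nemestrina brains, homogenized in ice-cold 50 mM potassium phosphate pH 7.4, washed twice by centrifugation at 30000g and stored at -70 °C. Assay used 25-50 µg protein in 50 mM Tris-HCl, 120 mM NaCl, 5 mM CaCl2, 1 mM MgCl2, pH 7.4, with 0.2 nM [3H]spiperone for 30 min at 37 °C. Bound ligand was collected by filtration and counted by scintillation. Nonspecific binding was defined with 1 µM cis-flupenthixol. Ki was taken from competitive displacement.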
# Rattus norvegicus [2] = test: In vivo tissue biodistribution behavior of high specific activity was determined in rat whole brain at 5 min postinjection of radiolabeled compound; type: ADME, organism-based
# How it was run: (§1)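 Female Sprague-Dawley rats (200-250 g) under light ether anesthesia received 50-100 µCi of the 18F-labelled ligand (>1000 Ci/mmol) in 0.2 mL buffered saline into the femoral vein. Food and water were free until decapitation. Blood was drawn by cardiac puncture and the femur and brain regions were taken. Tissues were weighed and gamma counted. Values are %ID/g, mean ± SD of 4-5 rats.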
# [3] = In vivo tissue biodistribution behavior of high specific activity was determined in whole brain at 60 min postinjection of radiolabeled compound; type: ADME, organism-based; conditions: 1 h; how it was run: as §1
# Rattus norvegicus [4] = test: In vivo tissue biodistribution behavior of high specific activity was determined in rat blood at 30 min postinjection of radiolabeled compound; type: ADME, organism-based; conditions: 0.5 h; how it was run: as §1
# Rattus norvegicus [5] = test: In vivo tissue biodistribution behavior of high specific activity was determined in rat blood at 5 min postinjection of radiolabeled compound; type: ADME, organism-based; how it was run: as §1
# Rattus norvegicus [6] = test: In vivo tissue biodistribution behavior of high specific activity was determined in rat blood at 60 min postinjection of radiolabeled compound; type: ADME, organism-based; conditions: 1 h; how it was run: as §1
# Rattus norvegicus [7] = test: In vivo tissue biodistribution behavior of high specific activity was determined in rat bone at 30 min postinjection of radiolabeled compound; type: ADME, organism-based, Bone element; conditions: 0.5 h; how it was run: as §1
# Rattus norvegicus [8] = test: In vivo tissue biodistribution behavior of high specific activity was determined in rat bone at 5 min postinjection of radiolabeled compound; type: ADME, organism-based, Bone element; how it was run: as §1
# Rattus norvegicus [9] = test: In vivo tissue biodistribution behavior of high specific activity was determined in rat bone at 60 min postinjection of radiolabeled compound; type: ADME, organism-based, Bone element; conditions: 1 h; how it was run: as §1
# Rattus norvegicus [10] = test: In vivo tissue biodistribution behavior of high specific activity was determined in rat cerebellum at 30 min postinjection of radiolabeled compound; type: ADME, organism-based; conditions: 0.5 h; how it was run: as §1
# Rattus norvegicus [11] = test: In vivo tissue biodistribution behavior of high specific activity was determined in rat cerebellum at 5 min postinjection of radiolabeled compound; type: ADME, organism-based; how it was run: as §1
# Rattus norvegicus [12] = test: In vivo tissue biodistribution behavior of high specific activity was determined in rat cerebellum at 60 min postinjection of radiolabeled compound; type: ADME, organism-based; conditions: 1 h; how it was run: as §1
# Rattus norvegicus [13] = test: In vivo tissue biodistribution behavior of high specific activity was determined in rat striatum at 30 min postinjection of radiolabeled compound; type: ADME, organism-based; conditions: 0.5 h; how it was run: as §1
# Rattus norvegicus [14] = test: In vivo tissue biodistribution behavior of high specific activity was determined in rat striatum at 5 min postinjection of radiolabeled compound; type: ADME, organism-based; how it was run: as §1
# Rattus norvegicus [15] = test: In vivo tissue biodistribution behavior of high specific activity was determined in rat striatum at 60 min postinjection of radiolabeled compound; type: ADME, organism-based; conditions: 1 h; how it was run: as §1
# Rattus norvegicus [16] = test: In vivo tissue biodistribution behavior of high specific activity was determined in rat whole brain at 30 min postinjection of radiolabeled compound; type: ADME, organism-based; conditions: 0.5 h; how it was run: as §1
# Rattus norvegicus [17] = test: In vivo tissue biodistribution behavior of high specific activity was determined in rat whole brain at 60 min postinjection of radiolabeled compound; type: ADME, organism-based; conditions: 1 h; how it was run: as §1
# [18] = Dissociation constant of the compound; value ranges from 0.81-1.2 nM; type: physicochemical
compound,measurement,setting,value
CCCCN1CCC[C@H]1CNC(=O)c1c(O)c(Cl)cc(Cl)c1OC,logP,[1],2.28
same,Ki,Dopamine receptor,41.1 nM
COc1c(Cl)cc(Cl)c(O)c1C(=O)NC[C@H]1CCCN1CCC(C)F (stereo not given in full),logP,[1],1.5
same,Ki,Dopamine receptor,2620 nM
CCCN1CCC[C@H]1CNC(=O)c1c(O)c(Cl)cc(Cl)c1OC,logP,[1],1.75
same,Ki,Dopamine receptor,17.3 nM
COc1c(Cl)cc(Cl)c(O)c1C(=O)NC[C@@H]1CCCN1CCC[18F],Tissue concentration,Rattus norvegicus [2],1.16 % injected dose g-1
same,Tissue concentration,[3],0.04 % injected dose g-1
same,Tissue concentration,Rattus norvegicus [4],0.1 % injected dose g-1
same,Tissue concentration,Rattus norvegicus [5],0.26 % injected dose g-1
same,Tissue concentration,Rattus norvegicus [6],0.05 % injected dose g-1
same,Tissue concentration,Rattus norvegicus [7],0.34 % injected dose g-1
same,Tissue concentration,Rattus norvegicus [8],0.28 % injected dose g-1
same,Tissue concentration,Rattus norvegicus [9],0.54 % injected dose g-1
same,Tissue concentration,Rattus norvegicus [10],0.09 % injected dose g-1
same,Tissue concentration,Rattus norvegicus [11],0.98 % injected dose g-1
same,Tissue concentration,Rattus norvegicus [12],0.03 % injected dose g-1
same,Tissue concentration,Rattus norvegicus [13],0.13 % injected dose g-1
same,Tissue concentration,Rattus norvegicus [14],1.5 % injected dose g-1
same,Tissue concentration,Rattus norvegicus [15],0.07 % injected dose g-1
same,Tissue concentration,Rattus norvegicus [16],0.11 % injected dose g-1
COc1c(Cl)cc(Cl)c(O)c1C(=O)NC[C@@H]1CCCN1CCCC[18F],Tissue concentration,Rattus norvegicus [2],0.71 % injected dose g-1
same,Tissue concentration,Rattus norvegicus [17],0.06 % injected dose g-1
same,Tissue concentration,Rattus norvegicus [4],0.09 % injected dose g-1
same,Tissue concentration,Rattus norvegicus [5],0.21 % injected dose g-1
same,Tissue concentration,Rattus norvegicus [6],0.06 % injected dose g-1
same,Tissue concentration,Rattus norvegicus [7],0.24 % injected dose g-1
same,Tissue concentration,Rattus norvegicus [8],0.22 % injected dose g-1
same,Tissue concentration,Rattus norvegicus [9],0.39 % injected dose g-1
same,Tissue concentration,Rattus norvegicus [10],0.08 % injected dose g-1
same,Tissue concentration,Rattus norvegicus [11],0.58 % injected dose g-1
same,Tissue concentration,Rattus norvegicus [12],0.05 % injected dose g-1
same,Tissue concentration,Rattus norvegicus [13],0.12 % injected dose g-1
same,Tissue concentration,Rattus norvegicus [14],0.87 % injected dose g-1
same,Tissue concentration,Rattus norvegicus [15],0.09 % injected dose g-1
same,Tissue concentration,Rattus norvegicus [16],0.1 % injected dose g-1
COc1c(Cl)cc(Cl)c(O)c1C(=O)NC[C@@H]1CCCN1CC[18F],Tissue concentration,Rattus norvegicus [2],0.52 % injected dose g-1
same,Tissue concentration,Rattus norvegicus [4],0.07 % injected dose g-1
same,Tissue concentration,Rattus norvegicus [5],0.16 % injected dose g-1
same,Tissue concentration,Rattus norvegicus [7],0.23 % injected dose g-1
same,Tissue concentration,Rattus norvegicus [8],0.2 % injected dose g-1
same,Tissue concentration,Rattus norvegicus [10],0.05 % injected dose g-1
same,Tissue concentration,Rattus norvegicus [11],0.42 % injected dose g-1
same,Tissue concentration,Rattus norvegicus [13],0.09 % injected dose g-1
same,Tissue concentration,Rattus norvegicus [14],0.62 % injected dose g-1
same,Tissue concentration,Rattus norvegicus [16],0.06 % injected dose g-1
COc1c(Cl)cc(Cl)c(O)c1C(=O)NC[C@@H]1CCCN1CCF,logP,[1],0.55
same,Ki,Dopamine receptor,159 nM
CCN1CCC[C@H]1CNC(=O)c1c(O)c(Cl)cc(Cl)c1OC [RACLOPRIDE],Kd,[18],0.81 nM
COc1c(Cl)cc(Cl)c(O)c1C(=O)NC[C@@H]1CCCN1CCC(C)F (stereo not given in full),logP,[1],1.5
same,Ki,Dopamine receptor,2610 nM
COc1c(Cl)cc(Cl)c(O)c1C(=O)NC[C@@H]1CCCN1CCCF,logP,[1],1.07
same,Ki,Dopamine receptor,130 nM
COc1c(Cl)cc(Cl)c(O)c1C(=O)NC[C@@H]1CCCN1CCCCF,logP,[1],1.6
same,Ki,Dopamine receptor,88.5 nM
